ChEMBL document CHEMBL1152843, “Synthesis of new series of 5,6-dihydro-4H-1,2-oxazines via hetero Diels-Alder reaction and evaluation of antimicrobial activity” (2009)
In brackets after ≈: the same amount, converted by molar mass.

Experiments:
Type in all cases: functional
Klebsiella pneumoniae [1] = experiment: Antibacterial activity against Klebsiella pneumoniae […] after 24 hrs by cup diffusion method
Escherichia coli [2] = experiment: Antibacterial activity against Escherichia coli MTCC 443 at 20 ug after 24 hrs by cup diffusion method; settings: MTCC 443, 24 h, read-out: IZ
How it was run: (§1)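 Agar cup diffusion. Plates of sterile medium in 9 cm dishes were seeded with 1 × 10⁵ cfu of bacteria, with the suspension adjusted to at least 1 × 10⁵ cfu/ml in nutrient broth. Compound in DMF was placed in 5 mm cups and pre-diffused for 1 h. Plates were incubated at 37 °C for 24 h and the inhibition zone measured in mm. DMF served as negative control.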

Aspergillus flavus [3] = experiment: Antifungal activity against Aspergillus flavus after 48 hrs by cup diffusion method
Fusarium oxysporum [4] = experiment: Antifungal activity against Fusarium oxysporum at 20 ug after 48 hrs by cup diffusion method; settings: read-out: IZ
How it was run: (§2)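 Cup diffusion on 9 cm plates seeded with 1 × 10⁶ cfu of fungi, with spores adjusted to at least 1 × 10⁶ cfu/ml in potato dextrose broth. Compound in DMF was placed in 5 mm agar cups and left 1 h to diffuse. Plates were incubated at 28 °C for 48 h and the inhibition zone read in mm. DMF was the negative control.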

Aspergillus niger [5] = experiment: Antifungal activity against Aspergillus niger after 48 hrs by cup diffusion method
Aspergillus flavus [6] = experiment: Antifungal activity against Aspergillus flavus at 20 ug after 48 hrs by cup diffusion method; settings: read-out: IZ; how it was run: as §2
Staphylococcus aureus [7] = experiment: Antibacterial activity against Staphylococcus aureus MTCC 737 after 24 hrs by cup diffusion method; settings: MTCC 737, 24 h
Fusarium verticillioides [8] = experiment: Antifungal activity against Fusarium moniliforme at 20 ug after 48 hrs by cup diffusion method; settings: read-out: IZ; how it was run: as §2
Staphylococcus aureus [9] = experiment: Antibacterial activity against Staphylococcus aureus MTCC 737 at 20 ug after 24 hrs by cup diffusion method; settings: MTCC 737, 24 h, read-out: IZ; how it was run: as §1
Pseudomonas aeruginosa [10] = experiment: Antibacterial activity against Pseudomonas aeruginosa MTCC 1688 after 24 hrs by cup diffusion method; settings: MTCC 1688, 24 h
Fusarium verticillioides [11] = experiment: Antifungal activity against Fusarium moniliforme after 48 hrs by cup diffusion method
Aspergillus niger [12] = experiment: Antifungal activity against Aspergillus niger at 20 ug after 48 hrs by cup diffusion method; settings: read-out: IZ; how it was run: as §2
Fusarium oxysporum [13] = experiment: Antifungal activity against Fusarium oxysporum after 48 hrs by cup diffusion method
Escherichia coli [14] = experiment: Antibacterial activity against Escherichia coli MTCC 443 after 24 hrs by cup diffusion method; settings: MTCC 443, 24 h
Klebsiella pneumoniae [15] = experiment: Antibacterial activity against Klebsiella pneumoniae […] at 20 ug after 24 hrs by cup diffusion method; settings: read-out: IZ; how it was run: as §1
Pseudomonas aeruginosa [16] = experiment: Antibacterial activity against Pseudomonas aeruginosa MTCC 1688 at 20 ug after 24 hrs by cup diffusion method; settings: MTCC 1688, 24 h, read-out: IZ; how it was run: as §1

| SMILES | MIC (Klebsiella pneumoniae [1]) | MIC (Aspergillus flavus [3]) | MIC (Aspergillus niger [5]) | MIC (Staphylococcus aureus [7]) | MIC (Pseudomonas aeruginosa [10]) | MIC (Fusarium verticillioides [11]) | MIC (Fusarium oxysporum [13]) | MIC (Escherichia coli [14]) | zone of inhibition at 20 µg/disc (Escherichia coli [2]) | zone of inhibition at 20 µg/disc (Fusarium oxysporum [4]) | zone of inhibition at 20 µg/disc (Aspergillus flavus [6]) | zone of inhibition at 20 µg/disc (Fusarium verticillioides [8]) | zone of inhibition at 20 µg/disc (Staphylococcus aureus [9]) | zone of inhibition at 20 µg/disc (Aspergillus niger [12]) | zone of inhibition at 20 µg/disc (Klebsiella pneumoniae [15]) | zone of inhibition at 20 µg/disc (Pseudomonas aeruginosa [16]) |
| --- | --- | --- | --- | --- | --- | --- | --- | --- | --- | --- | --- | --- | --- | --- | --- | --- |
| Cc1ccc(C2=NOC(CO)CC2)cc1 (centres undefined) | 30 µg/mL (≈ 146 µM) | 30 µg/mL (≈ 146 µM) | 35 µg/mL (≈ 171 µM) | 25 µg/mL (≈ 122 µM) | 25 µg/mL (≈ 122 µM) | 30 µg/mL (≈ 146 µM) | 25 µg/mL (≈ 122 µM) | 35 µg/mL (≈ 171 µM) | 8.83 mm | 19.8 mm | 12.5 mm | 15.8 mm | 7.5 mm | 11.5 mm | 19.8 mm | 10.8 mm |
| COc1ccc(C2=NOC(CO)CC2)cc1 (centres undefined) | 25 µg/mL (≈ 113 µM) | 35 µg/mL (≈ 158 µM) | 40 µg/mL (≈ 181 µM) | 20 µg/mL (≈ 90.4 µM) | 20 µg/mL (≈ 90.4 µM) | 35 µg/mL (≈ 158 µM) | 30 µg/mL (≈ 136 µM) | 35 µg/mL (≈ 158 µM) | 10.7 mm | 19.5 mm | 7.83 mm | 17.6 mm | 10.8 mm | 8.66 mm | 15.5 mm | 16.7 mm |
| Cc1ccc(C2=NOC(C#N)CC2)cc1 (centres undefined) | 20 µg/mL (≈ 99.9 µM) | 35 µg/mL (≈ 175 µM) | 40 µg/mL (≈ 200 µM) | 15 µg/mL (≈ 74.9 µM) | 20 µg/mL (≈ 99.9 µM) | 30 µg/mL (≈ 150 µM) | 25 µg/mL (≈ 125 µM) | 25 µg/mL (≈ 125 µM) | 11.5 mm | 13.7 mm | 7.5 mm | 10.5 mm | 23.5 mm | 6.83 mm | 16.7 mm | 12.7 mm |
| Cc1ccc(C2=NOC(Cc3ccc4c(c3)OCO4)CC2)cc1 (centres undefined) | 20 µg/mL (≈ 64.6 µM) | 15 µg/mL (≈ 48.5 µM) | 20 µg/mL (≈ 64.6 µM) | 15 µg/mL (≈ 48.5 µM) | 20 µg/mL (≈ 64.6 µM) | 20 µg/mL (≈ 64.6 µM) | 10 µg/mL (≈ 32.3 µM) | 25 µg/mL (≈ 80.8 µM) | 10.7 mm | 24.5 mm | 17.8 mm | 19.5 mm | 12.8 mm | 15.7 mm | 19.7 mm | 11.2 mm |
| COc1ccc(C2=NOC(C#N)CC2)cc1OC (centres undefined) | 15 µg/mL (≈ 60.9 µM) | 35 µg/mL (≈ 142 µM) | 35 µg/mL (≈ 142 µM) | 15 µg/mL (≈ 60.9 µM) | 10 µg/mL (≈ 40.6 µM) | 30 µg/mL (≈ 122 µM) | 30 µg/mL (≈ 122 µM) | 25 µg/mL (≈ 102 µM) | 10.5 mm | 15.5 mm | 10.5 mm | 12.8 mm | 15.5 mm | 11.5 mm | 7.75 mm | 24.5 mm |
| CCOC(=O)C1CCC(c2ccc(OC)c(OC)c2)=NO1 (centres undefined) | 20 µg/mL (≈ 68.2 µM) | 35 µg/mL (≈ 119 µM) | 35 µg/mL (≈ 119 µM) | 15 µg/mL (≈ 51.1 µM) | 15 µg/mL (≈ 51.1 µM) | 30 µg/mL (≈ 102 µM) | 35 µg/mL (≈ 119 µM) | 30 µg/mL (≈ 102 µM) | 14.7 mm | 16.7 mm | 9.66 mm | 11.7 mm | 16.5 mm | 8 mm | 20.7 mm | 25.7 mm |

Second part, led by results:

| MIC (Klebsiella pneumoniae [1]) | MIC (Aspergillus flavus [3]) | MIC (Aspergillus niger [5]) | MIC (Staphylococcus aureus [7]) | MIC (Pseudomonas aeruginosa [10]) | MIC (Fusarium verticillioides [11]) | MIC (Fusarium oxysporum [13]) | MIC (Escherichia coli [14]) | SMILES | zone of inhibition at 20 µg/disc (Escherichia coli [2]) | zone of inhibition at 20 µg/disc (Fusarium oxysporum [4]) | zone of inhibition at 20 µg/disc (Aspergillus flavus [6]) | zone of inhibition at 20 µg/disc (Fusarium verticillioides [8]) | zone of inhibition at 20 µg/disc (Staphylococcus aureus [9]) | zone of inhibition at 20 µg/disc (Aspergillus niger [12]) | zone of inhibition at 20 µg/disc (Klebsiella pneumoniae [15]) | zone of inhibition at 20 µg/disc (Pseudomonas aeruginosa [16]) |
| --- | --- | --- | --- | --- | --- | --- | --- | --- | --- | --- | --- | --- | --- | --- | --- | --- |
| 15 µg/mL (≈ 44.7 µM) | 15 µg/mL (≈ 44.7 µM) | 20 µg/mL (≈ 59.6 µM) | 10 µg/mL (≈ 29.8 µM) | 15 µg/mL (≈ 44.7 µM) | 20 µg/mL (≈ 59.6 µM) | 15 µg/mL (≈ 44.7 µM) | 25 µg/mL (≈ 74.5 µM) | c1cc2c(cc1CC1CCC(c3ccc4c(c3)CCC4)=NO1)OCO2 (centres undefined) | 11.5 mm | 26.7 mm | 20.7 mm | 21.5 mm | 15.7 mm | 18.7 mm | 16.5 mm | 21.5 mm |
| 15 µg/mL (≈ 60.1 µM) | 10 µg/mL (≈ 40 µM) | 15 µg/mL (≈ 60.1 µM) | 10 µg/mL (≈ 40 µM) | 15 µg/mL (≈ 60.1 µM) | 20 µg/mL (≈ 80.1 µM) | 10 µg/mL (≈ 40 µM) | 20 µg/mL (≈ 80.1 µM) | ClCC1CCC(c2ccc3c(c2)CCC3)=NO1 (centres undefined) | 11.8 mm | 38.5 mm | 32.8 mm | 34.5 mm | 13.5 mm | 28.8 mm | 25.8 mm | 34.5 mm |
| 15 µg/mL (≈ 67.1 µM) | 15 µg/mL (≈ 67.1 µM) | 15 µg/mL (≈ 67.1 µM) | 10 µg/mL (≈ 44.7 µM) | 15 µg/mL (≈ 67.1 µM) | 10 µg/mL (≈ 44.7 µM) | 15 µg/mL (≈ 67.1 µM) | 20 µg/mL (≈ 89.4 µM) | Cc1ccc(C2=NOC(CCl)CC2)cc1 (centres undefined) | 15.7 mm | 20.8 mm | 14.5 mm | 17.7 mm | 16.7 mm | 13.8 mm | 16.5 mm | 11.5 mm |
